Reference: ChEMBL document CHEMBL1177748, “Homo- and heptanor-sterols and tremulane sesquiterpenes from cultures of Phellinus igniarius” (2010)
One block for each molecule: values may come before it. Activity calls are given as the source filed them. The rule behind the calls is not given here.

Columns and labels:
Thoracic aorta = assay: Vasodilating activity in Langendorff-perfused Sprague-Dawley rat thoracic aorta assessed as relaxation of phenylephrine-induced vasoconstriction at 10 uM relative to untreated control; format: functional; design: scale not given: the % may be the effect or the level left
Method in brief: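 Thoracic aortic rings were taken from Langendorff-perfused Sprague-Dawley rats weighing 200 ± 20 g. Rings were precontracted with phenylephrine, and isotonic tension was recorded. Compounds were tested at 10^-5 M. The relaxing rate was expressed as a percentage relative to the blank control.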

PC-12 = assay: Neuroprotective activity against glutamate-induced neurotoxicity in rat PC12 cells at 10 uM; format: functional, cell-based
[1] = tested on: Human immunodeficiency virus 1; assay: Antiviral activity against HIV1 assessed as inhibition of viral replication at 10 uM; format: functional, organism-based
Liver microsomes = assay: Antioxidant activity against Fe2+-cystine induced lipid peroxidation in rat liver microsomes at 10 uM; format: functional; conditions: Microsome
[2] = biological target: T1, Tyrosine-protein phosphatase non-receptor type 1 (Homo sapiens) (UniProt P18031); assay: Inhibition of PTB1B at 10 uM
T1 sequence (whole entry): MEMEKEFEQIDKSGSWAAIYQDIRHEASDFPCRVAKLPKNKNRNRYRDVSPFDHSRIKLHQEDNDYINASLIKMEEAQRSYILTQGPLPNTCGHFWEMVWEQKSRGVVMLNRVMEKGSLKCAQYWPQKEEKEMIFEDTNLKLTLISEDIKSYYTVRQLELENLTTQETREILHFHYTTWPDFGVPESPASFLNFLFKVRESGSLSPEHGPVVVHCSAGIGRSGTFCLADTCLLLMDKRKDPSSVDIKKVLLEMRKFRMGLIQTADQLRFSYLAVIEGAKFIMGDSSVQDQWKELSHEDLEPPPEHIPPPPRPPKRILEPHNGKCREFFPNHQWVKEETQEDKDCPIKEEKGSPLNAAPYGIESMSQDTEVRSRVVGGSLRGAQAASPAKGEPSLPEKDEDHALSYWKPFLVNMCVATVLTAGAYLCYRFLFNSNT

Rattus norvegicus = species: Rattus norvegicus; assay: Inhibition of platelet-activating factor-induced beta-glucuronidase release in rat PMNC at 10 uM; format: functional

inhibition [2]: inactive
SMILES: C[C@H]1CC[C@H](CO)[C@H](CO)C2=C[C@](C)(CO)C[C@H]21
Activity (Thoracic aorta): 35.7%
inhibition (PC-12): inactive
inhibition [1]: inactive
inhibition (Liver microsomes): inactive
inhibition (Rattus norvegicus): inactive

inhibition [2]: inactive
SMILES: C[C@H]1CCC2=C(COC2=O)[C@@]2(O)CC(C)(C)C[C@@H]12
Activity (Thoracic aorta): 46.6%
inhibition (PC-12): inactive
inhibition [1]: inactive
inhibition (Liver microsomes): inactive
inhibition (Rattus norvegicus): inactive

SMILES: COc1ccc(CCN(C)CCCC(C#N)(c2ccc(OC)c(OC)c2)C(C)C)cc1OC (stereo not given) [VERAPAMIL]
Activity (Thoracic aorta): 83.3%

inhibition [2]: inactive
SMILES: C[C@H]1CC[C@H](CO)[C@H](CO)C2=C[C@@](C)(CO)C[C@H]21
Activity (Thoracic aorta): 45.4%
inhibition (PC-12): inactive
inhibition [1]: inactive
inhibition (Liver microsomes): inactive
inhibition (Rattus norvegicus): inactive

inhibition [2]: inactive
SMILES: CC1(C)OCC2=CC[C@H]3C(C)(C)[C@@H](O)CC[C@]3(C)[C@H]2CO1
Activity (Thoracic aorta): 32.1%
inhibition (PC-12): inactive
inhibition [1]: inactive
inhibition (Liver microsomes): inactive
inhibition (Rattus norvegicus): inactive
